Calls of active or inactive are those of the source.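 How the source made its calls, unless noted: active means visually confirmed hit in the image check and inhibition above 20%; inconclusive means visually confirmed hit but inhibition not above 20%; inactive means no visual hit in the image check.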

From PubChem BioAssay come the findings set out here.

The nature of test [1]: inhibitors of TNFa-induced NFkB p65 translocation, primary screen, imaging, HUVEC, MLSMR starter and 10KST1 sets (AID 438;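 active means inhibition above 20% together with a positive visual image hit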;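 further: compound added about 3h40 before a 20 min TNFalpha stimulation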;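 on inhibition: signal is the nuclear over cytoplasmic p65 intensity ratio per well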). Particulars: HUVEC TNFa-induced p65 nuclear translocation; cell count: measured here: nuclei count (cytotoxicity indicator), at 2.08 µM; inhibition: at 2 µM, stronger effect = higher value, 0% TNFa-plus-vehicle, 100% no-TNFa wells.
The nature of test [2]: endothelial E-selectin expression blockers – imaging, HUVEC, immunofluorescence, MLSMR starter and 10KST1 sets, primary screen (AID 487).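 On inhibition: signal is fraction of cell area covered by stained E-selectin grains.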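 On nuclei count: 100% = median nuclei count of all wells on the same plate.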 The conditions noted are these: HUVEC TNFalpha-induced E-selectin immunofluorescence imaging, at 2 µM; inhibition: stronger effect = higher value; nuclei count: measured here: cell number, toxicity.
Test [3] is described as follows: Primary imaging screen for DUSP6 inhibitors that restore phospho-Erk in transfected HeLa cells, chemical complementation (AID 609;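 active means compounds giving at least 50% inhibition in the cell-based MKP-3 phosphatase rescue imaging test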;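 on inhibition: phospho-Erk level distribution per well compared with pooled transfected vehicle control wells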). The conditions noted are these: HeLa MKP-3 transfected, phospho-Erk imaging KS statistic, at 10 µM, cells stimulated with TPA for 15 min.
Test [4] deals with Dual specificity protein phosphatase 6 (Homo sapiens) (UniProt Q16828). The test is described as above. Particulars: HeLa MKP-3 transfected, phospho-Erk imaging KS statistic; at 10 µM; stronger effect = higher value; cells stimulated with TPA for 15 min.
Chain of Dual specificity protein phosphatase 6 (Homo sapiens) (Q16828 whole entry, looked up): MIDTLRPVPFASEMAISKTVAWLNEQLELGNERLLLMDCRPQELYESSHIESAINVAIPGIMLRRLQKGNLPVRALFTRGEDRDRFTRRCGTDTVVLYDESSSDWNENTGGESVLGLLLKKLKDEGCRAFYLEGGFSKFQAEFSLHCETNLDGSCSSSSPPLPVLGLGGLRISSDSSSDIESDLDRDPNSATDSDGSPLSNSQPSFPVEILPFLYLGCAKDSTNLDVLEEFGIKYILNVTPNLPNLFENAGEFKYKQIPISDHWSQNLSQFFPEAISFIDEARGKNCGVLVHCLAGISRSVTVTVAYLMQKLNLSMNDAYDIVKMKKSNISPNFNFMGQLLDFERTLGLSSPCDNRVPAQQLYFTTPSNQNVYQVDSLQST
The target of test [5] is Voltage-gated potassium channel subunit beta-2 (Rattus norvegicus) (UniProt P62483). As to the kind of experiment: inhibitors of rat Kvbeta2 reductase activity – biochemical, NADPH fluorescence, primary screen (AID 622;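 active means fluorescence slope higher than the sample average by over 3 SD, cut at about -0.22 in these data, passing the limit was not always enough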;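 further: slope of raw intensity against log time taken from 70 to 1610 s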). The conditions noted are these: recombinant KvBeta, 4-cyanobenzaldehyde reduction, at 10 µM, stronger effect = higher value.
Chain of Voltage-gated potassium channel subunit beta-2 (Rattus norvegicus) (P62483 whole entry, looked up): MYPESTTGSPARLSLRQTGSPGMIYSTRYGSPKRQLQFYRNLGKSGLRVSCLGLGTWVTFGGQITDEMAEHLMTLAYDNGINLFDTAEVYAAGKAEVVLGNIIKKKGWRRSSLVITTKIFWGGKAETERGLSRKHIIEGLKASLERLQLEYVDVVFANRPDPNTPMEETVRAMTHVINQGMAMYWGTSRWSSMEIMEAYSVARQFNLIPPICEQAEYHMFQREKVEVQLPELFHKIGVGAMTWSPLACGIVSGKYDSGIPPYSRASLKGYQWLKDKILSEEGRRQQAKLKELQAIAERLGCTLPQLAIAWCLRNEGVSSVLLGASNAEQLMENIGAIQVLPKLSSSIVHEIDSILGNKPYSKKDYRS
Test [6] shares this target. As to the kind of experiment: enhancers of rat Kvbeta2 NADPH turnover – biochemical, NADPH fluorescence, primary screen (AID 623;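 active means NADPH fluorescence slope more negative than the mean of all samples by about 3 SD, 99.7% confidence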;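 further: fluorescence intensity change per second fitted from 20 to 320 s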). Particulars: Recombinant KvBeta, NADPH fluorescence decrease slope, 10 min; at 10 µM; stronger effect = lower value.
In test [7] the target is Muscarinic acetylcholine receptor M4 (Homo sapiens) (UniProt P08173). Description: M4-linked GIRK flux change, two-sided – cell-based, HEK293 M4/GIRK, thallium flux, BTC-AM, M4 allosteric agonist project, primary screen (AID 625;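 active means fluorescence slope after compound addition differing from the mean of all tested samples at 99.7% confidence, mostly higher but some lower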;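 further: thallium influx through GIRK channels coupled to M4 in HEK293 cells with BTC-AM dye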). Particulars: at 10 µM, actives lie on both sides. Summed up:
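assay system = HEK293 cells with M4 receptor and GIRK channels | medium = pH 7.3 thallium assay buffer | doses = 10 µM final, single point | timing = cells overnight at 37 °C, BTC-AM loading 1 h, reads 2 min total | signal = BTC-AM fluorescence, 1 Hz kinetic reads | read-out = post-addition slope, 15–24 s, of baseline-normalized fluorescence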

Test [8] can be described thus: inhibitors of larval lipid processing in zebrafish, primary screen, whole organism, PED6 fluorescence, gall bladder and intestine (AID 686;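 active means a full or partial loss of lipid-probe fluorescence in the fish gall bladder, intestine or both, judged by eye; inactive means no fluorescence loss, or compound toxic to the fish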;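 further: larvae 5 to 7 days old with five fish per well; signal comes from phospholipase A2 cleavage of quenched PED6 carried via bile; overnight exposure to compound and PED6 before scoring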). The conditions noted are these: Zebrafish larvae PED6 lipid processing, fluorescence scoring; screened at 20 µM (by protocol). Summed up: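 Also added: quenched phospholipase substrate PED6, 100 nM final, ingested by larvae; System: zebrafish larvae, 5-7 d; Quantity: 5 larvae per well; Compound: 20 µM single dose; Schedule: overnight compound and PED6 incubation; Read-out: visual per-well fluorescence inhibition score; Measured by: By-eye fluorescence microscopy; Medium: E3.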

Test [9] can be described thus: loss of swimming-algae plug formation – whole organism, Chlamydomonas reinhardtii, WT vs cilia-less mutant, absorbance, 96-well, primary screen (AID 463189;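 active means inhibition at or above 50% relative to wild type and mutant plate controls; inactive means inhibition below 50%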;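 further: 0% = wild type cc124 cells in DMSO and 100% = ciliumless bld1 mutant cells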). The conditions noted are these: Chlamydomonas reinhardtii gravitaxis, OD600 absorbance, 2 days; at 10 µM; stronger effect = higher value.
Setting [10] is: measured here: cell density z-score.
[11] abbreviates: measured here: nuclear c-Myc green intensity z-score.
The mark [12] stands for this setting: measured here: nuclear pErk red intensity z-score, stronger effect = higher value.

Chain of Muscarinic acetylcholine receptor M4 (Homo sapiens) (P08173 whole entry, looked up): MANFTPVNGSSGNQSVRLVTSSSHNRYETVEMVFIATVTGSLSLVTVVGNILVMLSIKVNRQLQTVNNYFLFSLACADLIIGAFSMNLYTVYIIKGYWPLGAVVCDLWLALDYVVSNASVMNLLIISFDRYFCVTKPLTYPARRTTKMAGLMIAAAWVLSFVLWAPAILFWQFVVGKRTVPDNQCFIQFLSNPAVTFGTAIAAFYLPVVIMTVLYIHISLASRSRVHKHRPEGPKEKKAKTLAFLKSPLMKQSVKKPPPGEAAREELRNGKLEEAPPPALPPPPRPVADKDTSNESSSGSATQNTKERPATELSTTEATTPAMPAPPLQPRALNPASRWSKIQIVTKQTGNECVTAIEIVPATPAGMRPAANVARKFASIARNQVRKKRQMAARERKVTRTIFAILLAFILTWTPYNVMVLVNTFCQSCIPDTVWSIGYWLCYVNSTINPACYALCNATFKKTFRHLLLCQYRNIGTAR

For `O=C1C(=O)N(Cc2cccnc2)C(c2ccccn2)/C1=C(/O)c1ccccc1` (stereo unspecified), the cell count in test [1] worked out at 620. Moreover, the inhibition (as a rule, the change of the read-out against control, counted positive when it falls) is -5.9% (inactive) in [1], -74.4% (inactive) in [2], -8.95% (inactive) in test [4] and 6.67% (inactive) in test [9]. Besides, the nuclei count in [2] is 158%. For the same compound, the z-score in test [3] (setting [10]) was -0.531; in test [3] (setting [11]), 0.731; in test [3] (setting [12]), -0.436. Further, the results for the fluorescence slope in test [5] and in test [7] were -0.503 (inactive) and 0.00562 (inactive), respectively. Besides, the NADPH fluorescence slope in test [6] is -6.6e-05 (inactive). The compound was classed as inactive in [8].
For `CCN(CC)CCN1C(=O)C(=O)/C(=C(/O)c2c(C)[nH]c(C(=O)OC)c2C)C1c1cccc(OC)c1` (stereo unspecified), the cell count in [1] is 699. In addition, the inhibition in [1] is -1% (inactive); in [2] it was -150% (inactive); in [4], 13.2% (inactive); in test [9], 16.5% (inactive). The nuclei count in test [2] stood at 188%. Further, the values for the z-score in test [3] (setting [10]), in test [3] (setting [11]) and in [3] (setting [12]) were -0.637, -0.455 and -0.673, respectively. For the same compound, the fluorescence slope was -0.445 (inactive) in [5] and 0.0061 (inactive) in test [7]. In addition, the NADPH fluorescence slope in test [6] is -7.9e-05 (inactive). In test [8], the outcome was inactive.
Turning to `CC(=O)Oc1ccc2c(C)cc(=O)[nH]c2c1`, the cell count in test [1] was found to be 666. For the same compound, the inhibition in [1] was -2% (inactive); in test [2] it was -13% (inactive); in test [4], 5.95% (inactive); in test [9] it was 22.8% (inactive). In test [2], this compound had a nuclei count of 99.4%. Further, the values for the z-score in test [3] (setting [10]), in test [3] (setting [11]) and in [3] (setting [12]) were -0.72, 0.616 and 0.878, respectively. Also, the fluorescence slope in test [5] is -0.502 (inactive); in test [7], 0.00681 (inactive). Moreover, in test [6], the NADPH fluorescence slope is -0.000195 (active). The outcome in test [8] was inactive.
Consider `COc1ccc(-c2nc3c(Br)c(N)c(Br)cc3o2)cc1`, for which the cell count in test [1] stood at 497. Further, the inhibition in test [1] is -7.6% (inactive); in test [2], -77.2% (inactive); in test [4], -1.98% (inactive); in test [9], 14.6% (inactive). Also, in test [2], the nuclei count is 140%. In addition, the figures for the z-score in [3] (setting [10]), in test [3] (setting [11]) and in test [3] (setting [12]) were 0.844, -1.44 and 0.173, respectively. Moreover, the fluorescence slope is -0.404 (inactive) in test [5] and 0.0064 (inactive) in test [7]. Further, the NADPH fluorescence slope in test [6] was -2.1e-05 (inactive). The result in test [8] was inactive.
For `CCc1nc2n[nH]c(N)c2c2c1CSC(C)(C)C2`, in test [1], the cell count is 644. Also, the inhibition in test [1] is -0.8% (inactive); in test [2], -44.1% (inactive); in test [4], -15% (inactive); in test [9], 12.1% (inactive). In test [2], this compound registered a nuclei count of 168%. The z-score in [3] (setting [10]) was -1.43; in test [3] (setting [11]), 0.647; in [3] (setting [12]), 2.27. Besides, the fluorescence slope was -0.458 (inactive) in test [5] and 0.00446 (inactive) in test [7]. The NADPH fluorescence slope in test [6] was -5.1e-05 (inactive). In addition, the compound was classed as inactive in test [8].
On to `COC(=O)CSc1nc(N)nc(C)c1Br`, for which the cell count in test [1] worked out at 688. Moreover, the inhibition in test [1] is -10% (inactive); in [2] it was 23.8% (inactive); in [4] it was -3.95% (inactive); in test [9], -4.73% (inactive). For the same compound, the nuclei count in test [2] was found to be 150%. Besides, the z-score amounted to 0.424 in test [3] (setting [10]), 0.473 in [3] (setting [11]) and 0.0816 in test [3] (setting [12]). Moreover, the fluorescence slope is -0.429 (inactive) in test [5] and 0.00418 (inactive) in test [7]. Also, in test [6], the NADPH fluorescence slope was -3.4e-05 (inactive). For the same compound, the outcome in test [8] was inactive.
Regarding `c1ccc(-n2ncc3c(NCC4CCCO4)ncnc32)cc1` (stereo unspecified), in test [1], the cell count was 597. Further, the inhibition in test [1] is -4% (inactive); in [2] it was -84.5% (inactive); in test [4], 1.42% (inactive); in test [9], -15.2% (inactive). Further, the nuclei count in test [2] was 113%. For the same compound, the z-score in test [3] (setting [10]) is -2.6; in test [3] (setting [11]), -0.155; in [3] (setting [12]), 1.07. Also, the fluorescence slope in test [5] is -0.389 (inactive); in test [7] it was 0.00807 (inactive). In test [6], the NADPH fluorescence slope is -9.3e-05 (inactive). Besides, in test [8], the result was inactive.
`Cc1cc2c(c(=O)o1)C(CC(C)C)C(C#N)=C(N)O2` (stereo unspecified): the cell count in test [1] is 703. The inhibition was 2% (inactive) in test [1], -144% (inactive) in test [2], -1.12% (inactive) in test [4] and 3.4% (inactive) in test [9]. Also, the nuclei count in [2] is 167%. The z-score was -0.228 in test [3] (setting [10]), -0.296 in test [3] (setting [11]) and -0.119 in [3] (setting [12]). Moreover, the results for the fluorescence slope in test [5] and in [7] were -0.436 (inactive) and 0.00457 (inactive), respectively. Further, the NADPH fluorescence slope in test [6] was -5.8e-05 (inactive). In test [8], the compound was called inactive.
Turning to `COC(=O)C(NC(=O)c1ccco1)(Nc1ccc(Br)cn1)C(F)(F)F` (stereo unspecified), the cell count in [1] stood at 717. Further, the inhibition in test [1] is -8.8% (inactive); in test [2] it was 13.2% (inactive); in test [4], -5.81% (inactive); in [9], 4.54% (inactive). Besides, the nuclei count in [2] is 147%. The values for the z-score in test [3] (setting [10]), in test [3] (setting [11]) and in test [3] (setting [12]) were -0.772, -0.373 and 1.11, respectively. Further, the fluorescence slope was -0.457 (inactive) in test [5] and 0.00446 (inactive) in test [7]. In addition, in test [6], the NADPH fluorescence slope was -6.6e-05 (inactive). In addition, in [8], the outcome was inactive.
On to `CCOc1cccc(N2C(=O)CC(N(CCc3ccc(OC)c(OC)c3)C(=O)CC)C2=O)c1` (stereo unspecified), for which the cell count in [1] was found to be 586. For the same compound, the inhibition was -0.6% (inactive) in [1], 2.4% (inactive) in test [2], -7.67% (inactive) in test [4] and -0.122% (inactive) in [9]. Besides, the nuclei count in test [2] was 120%. The z-score in test [3] (setting [10]) is -0.772; in test [3] (setting [11]) it was 0.365; in [3] (setting [12]), -1.41. The fluorescence slope in [5] was -0.453 (inactive); in [7], 0.00547 (inactive). For the same compound, the NADPH fluorescence slope in [6] is -1.2e-05 (inactive). Besides, the outcome in [8] was inactive.
As for `Cc1cccn2c(=O)c3cc(C(N)=S)c(=N)n(CCCOC(C)C)c3nc12`, in test [1], the cell count was found to be 637. For the same compound, the inhibition was -5.4% (inactive) in [1], -92.7% (inactive) in test [2], 12.7% (inactive) in [4] and 145% (active) in [9]. In test [2], this compound returned a nuclei count of 153%. Besides, the z-score in [3] (setting [10]) is 1.81; in test [3] (setting [11]) it was -0.956; in test [3] (setting [12]), -1.49. Also, the fluorescence slope in [5] was -0.447 (inactive); in test [7], 0.00286 (inactive). For the same compound, the NADPH fluorescence slope in test [6] is -3.3e-05 (inactive). The call in [8] was inactive.
For the compound `CCOC(=O)C(C)Oc1ccc2c(C)cc(=O)oc2c1C(C)=O` (stereo unspecified), in test [1], the cell count came out at 708. The inhibition in [1] was 3.9% (inactive); in [2] it was -13.3% (inactive); in [4], 1.98% (inactive); in test [9] it was 3.24% (inactive). Moreover, the nuclei count in [2] worked out at 198%. Besides, the z-score in test [3] (setting [10]) is -0.905; in test [3] (setting [11]) it was 0.873; in test [3] (setting [12]), 1.56. The fluorescence slope is -0.459 (inactive) in test [5] and 0.00606 (inactive) in test [7]. Further, the NADPH fluorescence slope in test [6] was -4.7e-05 (inactive). Besides, in [8], the outcome was inactive.
